Experimental findings from ChEMBL document CHEMBL1240471, “Synthesis and anticancer activity of chromone-based analogs of lavendustin A” (Eur J Med Chem, 2010) are described below.

What all share (type): functional, cell-based
In one assay the test system is A549. The assay can be described thus: Growth inhibition of human A549 cells after 72 hrs by SRB assay. Particulars: A549, 72 h. The method in brief:
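A-549 cells were seeded at 2 × 10³ cells/well. Various sample concentrations were tested in triplicate over 72 h at 37 °C under 5% CO₂. Absorbance was read at 520 nm. GI₅₀ was assigned as the concentration giving 50% growth inhibition.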
In general terms: Sulforhodamine B stains cellular protein and so reports cell mass.

For another assay, the system named is SK-MEL-2. The experiment in a line: Growth inhibition of human SK-MEL-2 cells after 72 hrs by SRB assay. Particulars: SK-MEL-2, 72 h. The procedure, abridged: (§1)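 Cells were seeded at 5 × 10³ cells/well in 96-well plates. Various sample concentrations were added in triplicate, and plates were incubated for 72 h at 37 °C in 5% CO₂. Optical density was read at 520 nm. GI₅₀ was taken as the concentration inhibiting cell growth by 50%.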

A further assay concerns HCT-15. The assay can be described thus: Growth inhibition of human HCT15 cells after 72 hrs by SRB assay. Conditions: HCT-15, 72 h. The method in brief: as §1
Another assay deals with SK-OV-3. The experiment in a line: Growth inhibition of human SKOV3 cells after 72 hrs by SRB assay. Conditions: SK-OV-3, 72 h.
In another assay the test system is A-431. The assay can be described thus: Growth inhibition of human A431 cells after 72 hrs by SRB assay. Conditions: A-431, 72 h. The procedure, abridged: as §1
Another assay relates to KB. The assay can be described thus: Growth inhibition of human KB cells after 72 hrs by SRB assay. The procedure, abridged:
as §1

SMILES strings stand for the structures. ≈ marks a conversion by molar mass, not a printed value.

In general, IC50 refers to the concentration that gives 50% inhibition. Lower therefore signals greater potency. Regarding `Cc1cc(=O)c2ccc(O)c(CN(Cc3ccccc3)Cc3ccccc3)c2o1`, the IC50 in the assay with A549 turned out to be 11.9 µg/mL (≈ 30.9 µM); with SK-MEL-2, 17.8 µg/mL (≈ 46.1 µM); in the assay with HCT-15, 11.3 µg/mL (≈ 29.4 µM); with SK-OV-3, 19 µg/mL (≈ 49.2 µM); in the assay on A-431, 19.5 µg/mL (≈ 50.6 µM); in the assay on KB it was 15.1 µg/mL (≈ 39.2 µM).

On to `COc1ccc(CN(Cc2ccccc2)Cc2c(O)ccc3c(=O)cc(C)oc23)cc1`, for which the IC50 in the assay on A549 is 14.1 µg/mL (≈ 34 µM); in the assay with SK-MEL-2, 78.6 µg/mL (≈ 189 µM); in the assay with HCT-15, 10.7 µg/mL (≈ 25.8 µM); with SK-OV-3, 24.5 µg/mL (≈ 59.1 µM); in the assay on A-431, 44.7 µg/mL (≈ 108 µM); in the assay on KB it was 42.7 µg/mL (≈ 103 µM).

As to `Cc1cc(=O)c2ccc(O)c(CN(CCc3ccccc3)Cc3ccccc3)c2o1`, the IC50 came out at 12.3 µg/mL (≈ 30.9 µM) in the assay on A549; 17.4 µg/mL (≈ 43.5 µM) with SK-MEL-2; 11.7 µg/mL (≈ 29.3 µM) in the assay on HCT-15; 21.6 µg/mL (≈ 54 µM) in the assay on SK-OV-3; 18.5 µg/mL (≈ 46.3 µM) with A-431; 14.5 µg/mL (≈ 36.3 µM) with KB.

With `COc1ccc(CCN(Cc2ccccc2)Cc2c(O)ccc3c(=O)cc(C)oc23)cc1`, the IC50 with A549 amounted to 16.6 µg/mL (≈ 38.7 µM); in the assay with SK-MEL-2 it was 19.9 µg/mL (≈ 46.4 µM); in the assay on HCT-15, 15.8 µg/mL (≈ 36.8 µM); with SK-OV-3 it was 65 µg/mL (≈ 151 µM); in the assay on A-431, 25.2 µg/mL (≈ 58.7 µM); with KB, 16.1 µg/mL (≈ 37.4 µM).

As to `COc1ccc(CCN(Cc2ccccc2)Cc2c(O)ccc3c(=O)cc(C)oc23)cc1OC`, the IC50 is 26.1 µg/mL (≈ 56.8 µM) in the assay with A549; 21.9 µg/mL (≈ 47.6 µM) in the assay with SK-MEL-2; 31.5 µg/mL (≈ 68.5 µM) in the assay with HCT-15; 41.7 µg/mL (≈ 90.7 µM) with SK-OV-3; over 100 µg/mL in the assay with A-431; 24.3 µg/mL (≈ 53 µM) with KB.

Take `CCN(Cc1ccc(OC)cc1)Cc1c(O)ccc2c(=O)cc(C)oc12`: the IC50 in the assay with A549 came to 38.7 µg/mL (≈ 110 µM); in the assay on SK-MEL-2 it was 60.3 µg/mL (≈ 171 µM); with HCT-15, 22.4 µg/mL (≈ 63.5 µM); with SK-OV-3, 57.5 µg/mL (≈ 163 µM); in the assay on A-431, 41.9 µg/mL (≈ 119 µM); in the assay on KB, 47.4 µg/mL (≈ 134 µM).

`COc1ccc(CN(Cc2ccc([N+](=O)[O-])cc2)Cc2c(O)ccc3c(=O)cc(C)oc23)cc1`: the IC50 in the assay with A549 is 24.5 µg/mL (≈ 53.1 µM); with SK-MEL-2, over 100 µg/mL; with HCT-15 it was 28.6 µg/mL (≈ 62.1 µM); in the assay on SK-OV-3 it was over 100 µg/mL; in the assay with A-431, over 100 µg/mL; with KB, 24.4 µg/mL (≈ 53 µM).

As for `COc1ccc(CN(Cc2ccc3ccccc3c2)Cc2c(O)ccc3c(=O)cc(C)oc23)cc1`, the IC50 in the assay on A549 is 6.01 µg/mL (≈ 12.9 µM); in the assay with SK-MEL-2 it was over 100 µg/mL; in the assay with HCT-15, 6.89 µg/mL (≈ 14.8 µM); with SK-OV-3 it was over 100 µg/mL; with A-431, 16.4 µg/mL (≈ 35.2 µM); in the assay with KB it was 17.6 µg/mL (≈ 37.8 µM).

Consider `COc1ccc(CN(Cc2ccc(OC)cc2)Cc2c(O)ccc3c(=O)cc(C)oc23)cc1`, for which the IC50 in the assay with A549 was 62.5 µg/mL (≈ 140 µM); with SK-MEL-2, 31.6 µg/mL (≈ 71 µM); in the assay with HCT-15, 53.7 µg/mL (≈ 121 µM); with SK-OV-3, over 100 µg/mL; with A-431, 38.9 µg/mL (≈ 87.3 µM); with KB, 17.8 µg/mL (≈ 39.9 µM).

On to `CCN(CCc1ccccc1)Cc1c(O)ccc2c(=O)cc(C)oc12`, for which the IC50 in the assay on A549 was 32.7 µg/mL (≈ 96.8 µM); in the assay on SK-MEL-2, 57.5 µg/mL (≈ 171 µM); in the assay on HCT-15, 43.2 µg/mL (≈ 128 µM); with SK-OV-3, over 100 µg/mL; in the assay with A-431 it was over 100 µg/mL; in the assay on KB, 32.6 µg/mL (≈ 96.6 µM).

Take `Cc1cc(=O)c2ccc(O)c(CN(CCc3ccccc3)Cc3ccc([N+](=O)[O-])cc3)c2o1`: the IC50 was 9.92 µg/mL (≈ 22.3 µM) in the assay on A549; 74.1 µg/mL (≈ 167 µM) in the assay with SK-MEL-2; 7.68 µg/mL (≈ 17.3 µM) in the assay with HCT-15; over 100 µg/mL in the assay with SK-OV-3; 61 µg/mL (≈ 137 µM) with A-431; 10.8 µg/mL (≈ 24.4 µM) in the assay with KB.

On to `COc1ccc(CN(CCc2ccccc2)Cc2c(O)ccc3c(=O)cc(/C=C/c4ccccc4)oc23)cc1`, for which the IC50 in the assay with A549 is 17.9 µg/mL (≈ 34.6 µM); in the assay on SK-MEL-2 it was over 100 µg/mL; with HCT-15, 49.4 µg/mL (≈ 95.4 µM); in the assay on KB, 35 µg/mL (≈ 67.6 µM).
